Compound activity: PubChem, Broad Institute
PGC1a acetyl inh: inhibitors of PGC1a acetylation signal, primary screen, cell-based, U2OS, AlphaScreen, inhibitor mode; inhibition, % at 15.6 µM; AlphaScreen anti-acetyl-lysine; with virally co-expressed GCN5 acetyltransferase; 350,000 tested, 0.17% active;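 active means every replicate shows inhibition of at least 40%; inconclusive means mean inhibition at least 40% but some replicate below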
C2C12 statin: suppressors of statin myotoxicity in C2C12 myotubes, primary screen, cell-based, single point, plate reader; C2C12 myotubes + simvastatin, ATP luminescence, 48 h; scaled: DMSO 0, geranylgeraniol control 100; rescue of ATP level, % at 7.49 µM; 330,000 tested, 0.78% active;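 active means mean ATP rescue above about 67%, or every replicate alone reaching that limit, limit read from the data, passing the limit was not always enough; inconclusive means no clear call, values can overlap the other calls; inactive means mean under the limit and some replicate under it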;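 further: myotubes were challenged with 10 µM simvastatin during compound exposure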
ERAP1 HTS inh: human ERAP1 aminopeptidase inhibitors, primary screen, biochemical, single point, plate reader; 340,000 tested, 0.15% active; AID 652197, 2013; recombinant ERAP1, Leu-AMC fluorescence, 60 min; inhibition, % at 10.7 µM;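 active means mean replicate inhibition of at least 30%, or all replicates individually reaching that 30% level; inactive means mean below 30% and not every replicate reaching it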
S100A4 inh HTS: inhibitors of S100A4-myosin IIA peptide binding, primary screen, biochemical, fluorescence polarization, TAMRA-MyoIIA peptide; Protein S100-A4 (Homo sapiens), P26447; 360,000 tested, 0.14% active; inhibition, % at 10.7 µM;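 active means mean inhibition of at least 70% across replicates, with every replicate also reaching that level; inconclusive means mean inhibition reaches 70% but some replicates fall short; inactive means mean inhibition below 70%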
Target sequence (P26447 whole entry, looked up): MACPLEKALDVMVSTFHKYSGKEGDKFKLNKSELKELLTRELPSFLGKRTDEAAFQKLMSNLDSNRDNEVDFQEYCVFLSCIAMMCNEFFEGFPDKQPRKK
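Material: S100A4 monomer (human). Medium: Calcium-containing HEPES buffer, pH 7.2. Probe or stimulus: labelled myosin peptide probe, 5 nM. Compound dosing: one concentration per compound. Timing: polarization read 5 min after assay mix addition, stable 5–60 min. Benchmarks: DMSO as neutral control, TFP as positive control.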
Rtt109 HAT inh: inhibitors of C. albicans Rtt109/Vps75 HAT, primary screen, biochemical, ThioGlo CoA-SH fluorescence, plate reader; Histone acetyltransferase RTT109 (Candida albicans (strain SC5314 / ATCC MYA-2876)), …; purified Rtt109/Vps75, 4 h; inhibition, % at 34.9 µM; 330,000 tested, 0.16% active; AID 540336, 2011;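 active means inhibition of at least 50% in every replicate; inconclusive means best replicate reaches 50% inhibition but some replicates fall short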
Target sequence (Q5AAJ8 whole entry, looked up): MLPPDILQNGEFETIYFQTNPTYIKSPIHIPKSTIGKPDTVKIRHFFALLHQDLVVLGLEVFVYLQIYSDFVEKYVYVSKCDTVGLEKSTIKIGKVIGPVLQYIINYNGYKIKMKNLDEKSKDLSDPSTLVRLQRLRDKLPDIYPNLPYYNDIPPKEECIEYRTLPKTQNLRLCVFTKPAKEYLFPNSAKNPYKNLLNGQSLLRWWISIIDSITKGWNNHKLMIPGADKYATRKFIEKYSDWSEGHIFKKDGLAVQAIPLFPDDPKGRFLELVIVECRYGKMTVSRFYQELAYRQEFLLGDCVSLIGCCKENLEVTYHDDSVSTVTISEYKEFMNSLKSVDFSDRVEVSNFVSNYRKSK
Of the large screens only hits and unclear results are named; the others gave an inactive call. An excerpt weighted towards active compounds, which were near 0.98% of everything screened.

COc1cc(C2NC(C(=O)O)Cc3c2[nH]c2ccccc32)cc(OC)c1OC (stereo not drawn)	none (no result: ERAP1 HTS inh, S100A4 inh HTS)
C[C@@H]1CN([C@H](C)CO)C(=O)Cc2cc(NC(=O)NC3CCCCC3)ccc2O[C@H]1CN(C)Cc1ccc2c(c1)OCO2	none (no result: Rtt109 HAT inh)
O=c1ccc2ccccc2c2ccccc12	none (no result: PGC1a acetyl inh, C2C12 statin, Rtt109 HAT inh)
Cc1nc(N2CCN(c3ccccc3)CC2)[nH]c(=O)c1CCC(C)C	C2C12 statin 86.4
COc1ccc(C2/C=C\CN(S(=O)(=O)c3cccc4cccnc34)CC(=O)N2Cc2ccc(F)cc2)cc1 (stereo not drawn)	S100A4 inh HTS 91.4 (no result: ERAP1 HTS inh)
C[C@@H]1CN([C@@H](C)CO)C(=O)c2cc(C3=CCCCC3)cnc2O[C@H]1CN(C)C(=O)c1ccncc1	none (no result: Rtt109 HAT inh)
O=C(c1ccncc1)N1C[C@H]2[C@@H](c3ccccc31)[C@@H](CO)N2Cc1ccc(F)cc1	none (no result: Rtt109 HAT inh)
COc1ccc(NC(=O)CN(C)C(=O)C2CC(=O)N(c3ccc4c(c3)OCCO4)C2)cc1 (stereo not drawn)	S100A4 inh HTS 154.1 (no result: PGC1a acetyl inh, C2C12 statin)
C[C@@H]1CCCCO[C@H](CN(C)C(=O)CCC(F)(F)F)[C@H](C)CN([C@@H](C)CO)C(=O)c2cc(NC(=O)NC3CCCCC3)ccc2O1	none (no result: C2C12 statin, Rtt109 HAT inh)
O=C1CCCC2=C1C(c1ccco1)Nc1ccc3ccccc3c12 (stereo not drawn)	C2C12 statin 94.9 (no result: ERAP1 HTS inh, S100A4 inh HTS)
Cc1ccc(S(=O)(=O)NCC[C@@H]2CC[C@@H](NC(=O)c3cnccn3)[C@@H](CO)O2)cc1	none (no result: Rtt109 HAT inh)
C[C@H]1CN([C@@H](C)CO)C(=O)Cc2cc(NC(=O)Nc3ccc4c(c3)OCO4)ccc2O[C@H]1CN(C)C(=O)Nc1cccc2ccccc12	none (no result: Rtt109 HAT inh)
C[C@@H]1CN([C@H](C)CO)C(=O)Cc2cc(NC(=O)c3ccncc3)ccc2O[C@@H]1CN(C)Cc1ccc(Cl)c(Cl)c1	C2C12 statin 70 (no result: Rtt109 HAT inh)
NC(=O)CCn1c(C(=O)c2ccc(Cl)cc2)c2ccccc2[n+]1[O-]	none (no result: C2C12 statin, ERAP1 HTS inh, S100A4 inh HTS)
O=C1C(SC(F)(F)C(F)F)=C(C(F)(F)F)OC2C3C=CC(C3)C12 (stereo not drawn)	C2C12 statin 106.7 (no result: ERAP1 HTS inh, S100A4 inh HTS)
O=C(O)/C=C/C(=O)c1ccc2c(c1)CCc1ccccc1-2	Rtt109 HAT inh 144
Cc1ccc(C2C(=O)N(C3CCC(C)CC3)CC(=O)N2C2CCCC2)cc1 (stereo not drawn)	C2C12 statin 124 (no result: ERAP1 HTS inh, S100A4 inh HTS)
CO[C@@H]1CC[C@H]2CCOc3c(C#N)cccc3C(=O)N(C)C[C@H](C)C(=O)N(C)C[C@H]1O2	S100A4 inh HTS 122 (no result: Rtt109 HAT inh)
COc1cc(C)c(-c2cc(C(=O)O)c(C)o2)cc1C(C)C	C2C12 statin 95 (no result: ERAP1 HTS inh, S100A4 inh HTS)
Cc1cc(NC(=O)COC(=O)C2CCN(C(=O)c3ccc(Cl)cc3)CC2)no1	C2C12 statin 111.1 (no result: ERAP1 HTS inh, S100A4 inh HTS)
N#Cc1c(/N=C/c2cccs2)sc2c1CCC2	none (no result: ERAP1 HTS inh, S100A4 inh HTS)
COc1ccc(NC(=O)N(C)C[C@H]2Oc3ccc(NC(=O)c4ccncc4)cc3C(=O)N([C@@H](C)CO)C[C@@H]2C)cc1	none (no result: ERAP1 HTS inh, S100A4 inh HTS, Rtt109 HAT inh)
O=C(Nc1nc(NC(=O)c2ccco2)n(-c2ccccc2)n1)c1ccccc1	C2C12 statin 94 (no result: ERAP1 HTS inh, S100A4 inh HTS)
COc1ccc(CN(C)C[C@@H]2OCCCC[C@@H](C)Oc3ccc(NS(=O)(=O)c4ccccc4)cc3C(=O)N([C@H](C)CO)C[C@H]2C)cc1	none (no result: C2C12 statin, Rtt109 HAT inh)
CCOC(=O)C1=C(C)NC(=S)N(C(C)=O)C1c1ccc(Cl)cc1 (stereo not drawn)	Rtt109 HAT inh 63 (no result: ERAP1 HTS inh, S100A4 inh HTS)
C[C@@H]1CN([C@@H](C)CO)C(=O)Cc2cc(NC(=O)c3ccncc3)ccc2O[C@H]1CN(C)CC1CC1	none (no result: Rtt109 HAT inh)
COc1ccccc1OCCNC(=O)C1CCCCC1	ERAP1 HTS inh 31.9
CCOC(=O)N1CCN(c2c(N3CCN(c4cc(C)ccc4C)CC3)c(=O)c2=O)CC1	C2C12 statin 101.8
Nc1nc(NC(=O)c2ccccc2)nn1-c1ccccc1	none
CC(=O)Nc1ccc2c(c1)CCc1ccccc1-2	none (no result: PGC1a acetyl inh)
Cc1ccc(NC(=O)C2CCCN(S(=O)(=O)c3cnc[nH]3)C2)cc1C (stereo not drawn)	none
COc1cc(OC)cc(C(=O)Nc2ccccc2C(=O)N2CCCC2)c1	C2C12 statin 115 (no result: ERAP1 HTS inh, S100A4 inh HTS)
C[C@@H]1CCCCO[C@H](CN(C)C(=O)Nc2ccccc2)[C@H](C)CN([C@@H](C)CO)C(=O)c2cc(NS(=O)(=O)c3cccs3)ccc2O1	none (no result: C2C12 statin, Rtt109 HAT inh)
COc1ccc(C#Cc2c(-c3ccccc3)n(-c3ccccc3)c3ccc(CO)cc23)cc1	C2C12 statin 89
O=C1Nc2cc(C(=O)NCCCN3CCCC3)ccc2S/C1=C\c1ccccc1	Rtt109 HAT inh 72.6
CC(=O)c1ccc(N2CCN(CC(O)COC(c3ccccc3)c3ccccc3)CC2)cc1 (stereo not drawn)	Rtt109 HAT inh 55 (no result: PGC1a acetyl inh)
O=P(CCCCCCCCCP(=O)(c1ccccc1)c1ccccc1)(c1ccccc1)c1ccccc1	PGC1a acetyl inh 78 (no result: ERAP1 HTS inh, S100A4 inh HTS)
CCNC(=O)C[C@@H]1CC[C@H]2[C@H](COc3ccc(NC(=O)Nc4ccccc4OC)cc3C(=O)N2C)O1	none (no result: Rtt109 HAT inh)
COc1ccc(S(=O)(=O)Nc2ccc3c(c2)C(=O)N([C@@H](C)CO)C[C@H](C)[C@@H](CN(C)Cc2ccc(-c4ccccc4)cc2)O3)cc1	none (no result: C2C12 statin, Rtt109 HAT inh)
C[C@H](CO)N1C[C@H](C)[C@@H](CN(C)S(C)(=O)=O)OCCCC[C@H](C)Oc2ccc(NS(=O)(=O)c3ccc(F)cc3)cc2C1=O	none (no result: Rtt109 HAT inh)
O=C(NCC1CCCCC1)[C@H]1[C@H](CO)[C@H]2Cn3c(ccc(C4=CCCC4)c3=O)[C@@H]1N2	none (no result: PGC1a acetyl inh, ERAP1 HTS inh, S100A4 inh HTS, Rtt109 HAT inh)
O=C1NN(c2ccc(F)c(Cl)c2)C(=O)/C1=C\c1cccc(OC(=O)c2cccs2)c1	Rtt109 HAT inh 84.3 (no result: ERAP1 HTS inh, S100A4 inh HTS)
N#C[C@@H]1[C@@H](c2ccccc2-c2cccc(F)c2)[C@H](CO)N1C(=O)NC1CCCC1	none (no result: C2C12 statin, Rtt109 HAT inh)
CNC[C@H]1Oc2ccc(NC(=O)Nc3c(C)noc3C)cc2C(=O)N([C@@H](C)CO)C[C@@H]1C	none (no result: ERAP1 HTS inh, S100A4 inh HTS, Rtt109 HAT inh)
C/C=C/c1ccc(OCCCNC(C)CC)c(OC)c1 (stereo not drawn)	C2C12 statin 99 (no result: ERAP1 HTS inh, S100A4 inh HTS)
COc1ccc(CN(C)C[C@H]2Oc3ccc(NC(=O)C4CC4)cc3C(=O)N([C@@H](C)CO)C[C@H]2C)cc1	none (no result: Rtt109 HAT inh)
Cc1ccc(CN2CCN(Cc3ccc4c(c3)OCCO4)CC2CCO)cc1 (stereo not drawn)	none (no result: C2C12 statin)
CCOC(=O)c1cc2c(N)c(C(=O)c3cc(C#N)c(SC)nc3C)sc2nc1C	Rtt109 HAT inh 61.8 (no result: ERAP1 HTS inh, S100A4 inh HTS)
C[C@@H]1CCCCO[C@@H](CN(C)S(=O)(=O)c2cccs2)[C@@H](C)CN([C@H](C)CO)C(=O)c2cc(NC(=O)CCCN(C)C)ccc2O1	none (no result: C2C12 statin, Rtt109 HAT inh)
CC(=O)c1ccc(N2CCN(CC(O)COC(c3ccccc3)c3ccccc3C)CC2)cc1 (stereo not drawn)	none (no result: PGC1a acetyl inh)
CO[C@@H]1CN(C)C(=O)c2ccc(NC(=O)C3CCOCC3)cc2OC[C@H](C)N(C(=O)c2ccccc2)C[C@@H]1C	none (no result: ERAP1 HTS inh, Rtt109 HAT inh)
Cc1ccc2cc(CN(Cc3ccco3)C(=O)NCc3ccccc3)c(=O)[nH]c2c1C	none (no result: ERAP1 HTS inh, S100A4 inh HTS)
COc1c(Cl)cc(Cl)cc1C(=O)n1nc(C)cc1C	C2C12 statin 98 (no result: ERAP1 HTS inh, S100A4 inh HTS)
CCOC(=O)c1ccc2c(c1)[n+](CC)c(C)n2-c1ccccc1	none
